Measured values published in ChEMBL document CHEMBL4396969, “Discovery of IACS-8803 and IACS-8779, potent agonists of stimulator of interferon genes (STING) with robust systemic antitumor efficacy” (Bioorg Med Chem Lett, 2019).
Activity calls are given as the source filed them. The rule behind the calls is not given here.

Key:
Mus musculus [1] = assay: Antitumor activity against mouse B16-OVA cells implanted in mouse assessed as tumour regression in contralateral flank at 10 ug administered intratumorally on day 6, 9 and 12 post implantation; format: functional, cell-based
In short: (§1)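 Mice (n=5 per group) implanted bilaterally with 1×10^5 B16-Ova cells; 10 µg CDN injected intratumorally into one flank only on days 6, 9 and 12 post implantation. Tumor regression followed in injected and contralateral untreated flanks; cure of both tumors recorded.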

[2] = biological target: T1, Stimulator of interferon genes protein (Mus musculus) (UniProt Q3TBT3); assay: Agonist activity at STING in mouse J774 cells assessed as stimulation of IRF3 pathway measured after 20 hrs by luciferase reporter gene assay; format: cell-based
T1 sequence (whole entry): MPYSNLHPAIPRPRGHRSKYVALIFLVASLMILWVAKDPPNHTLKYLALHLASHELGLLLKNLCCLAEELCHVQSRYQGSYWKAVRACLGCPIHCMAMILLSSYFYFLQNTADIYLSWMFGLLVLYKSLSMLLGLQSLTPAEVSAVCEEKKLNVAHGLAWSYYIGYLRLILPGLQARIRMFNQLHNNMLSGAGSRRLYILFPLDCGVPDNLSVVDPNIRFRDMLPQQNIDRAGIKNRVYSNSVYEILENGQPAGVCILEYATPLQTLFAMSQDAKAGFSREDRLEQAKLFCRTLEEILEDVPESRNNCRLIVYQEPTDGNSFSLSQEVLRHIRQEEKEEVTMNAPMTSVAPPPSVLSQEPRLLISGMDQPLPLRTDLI
In short: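 J774-Dual reporter cells (stably carrying inducible NF-kB and IRF3 reporter constructs), 5×10^4 per well, given CDN at 1 µg/mL for 20 hours; IRF3 pathway activity read by luciferase assay.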

Mus musculus [3] = assay: Antitumor activity against mouse B16-OVA cells implanted in mouse assessed as tumour regression in injected flank at 10 ug administered intratumorally on day 6, 9 and 12 post implantation; format: functional, cell-based; in short: as §1
Mus musculus [4] = assay: Antitumor activity against mouse B16-OVA cells implanted in mouse assessed as higher number of mouse cured of tumors at 10 ug administered intratumorally on day 6, 9 and 12 post implantation; format: functional, cell-based; in short: as §1

Row | Structure (SMILES) | Activity [2] | Activity (Mus musculus [1]) | Activity (Mus musculus [3]) | Activity (Mus musculus [4])
1 | Nc1ncnc2c1ncn2[C@@H]1O[C@@H]2CO[P@@](=O)(S)O[C@@H]3[C@H](O)[C@@H](CO[P@@](=O)(S)O[C@H]2[C@H]1F)O[C@H]3n1cnc2c(N)ncnc21 | Active | Active | Active | Active
2 | Nc1ncnc2c1ccn2[C@@H]1O[C@@H]2CO[P@@](=O)(S)O[C@H]3[C@@H](O)[C@H](n4cnc5c(N)ncnc54)O[C@@H]3CO[P@](=O)(S)O[C@@H]1[C@@H]2O | Active | – | – | –
3 | Nc1nc2c(ncn2[C@@H]2O[C@@H]3COP(=O)(O)O[C@H]4[C@@H](O)[C@H](n5cnc6c(N)ncnc65)O[C@@H]4COP(=O)(O)O[C@@H]2[C@@H]3O)c(=O)[nH]1 | – | Active | Active | Active
4 | Nc1ncnc2c1ncn2[C@@H]1O[C@@H]2CO[P@](=O)(S)O[C@@H]3[C@H](O)[C@@H](CO[P@@](=O)(S)O[C@H]2[C@H]1F)O[C@H]3n1cnc2c(N)ncnc21 | Active | – | – | –

More lines, main results first:

Row | Activity [2] | Structure (SMILES) | Activity (Mus musculus [1]) | Activity (Mus musculus [3]) | Activity (Mus musculus [4])
5 | Active | Nc1ncnc2c1ccn2[C@@H]1O[C@@H]2CO[P@@](=O)(S)O[C@@H]3[C@H](O)[C@@H](CO[P@@](=O)(S)O[C@H]2[C@H]1O)O[C@H]3n1cnc2c(N)ncnc21 | Active | Active | Active
6 | Active | Nc1ncnc2c1ccn2[C@@H]1O[C@@H]2CO[P@](=O)(S)O[C@@H]3[C@H](O)[C@@H](CO[P@@](=O)(S)O[C@H]2[C@H]1O)O[C@H]3n1cnc2c(N)ncnc21 | – | – | –
7 | Active | Nc1ncnc2c1ccn2[C@@H]1O[C@@H]2CO[P@@](=O)(S)O[C@H]3[C@@H](O)[C@H](n4cnc5c(N)ncnc54)O[C@@H]3CO[P@@](=O)(S)O[C@@H]1[C@@H]2O | – | – | –
